In assay [1] the test system is MT4. Briefly: Antiviral activity against HIV-1 infected MT-4 cells; no significant activity uM. The assay is classed as functional, cell-based. The settings on record: Homo sapiens. In short, it runs like this: (§1)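 HTLV-1-transformed MT4 cells were infected with HIV-1 strain 3B at 100× the amount giving a 50% drop in cell growth. They were cultured 5 days with a range of compound concentrations. IC50 is the concentration restoring 50% of infected-cell growth (cytopathic effect) relative to uninfected MT4 controls.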

Assay [2] deals with Human immunodeficiency virus type 1 reverse transcriptase (Human immunodeficiency virus 1, UniProt Q72547). Briefly: Inhibitory activity against HIV-1 reverse transcriptase. A digest of the protocol: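 Recombinant HIV RT at 1 nM was combined with 40 nM Eu-chelate-labeled biotinylated DNA primer/RNA template and 100 nM Cy5-dUTP. Reactions were started with enzyme.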
Assay [3] relates to Human immunodeficiency virus 1. Briefly: Antiviral activity against HIV-1 infected human MT-4 cells. It is filed as functional, organism-based. The following applies: Human immunodeficiency virus 1, MT4. A digest of the protocol:
as §1

Assay [4] concerns the target Human immunodeficiency virus type 1 reverse transcriptase (Human immunodeficiency virus 1) (UniProt Q72547). Briefly: Inhibitory activity against HIV-1 reverse transcriptase; no significant activity uM. In short, it runs like this: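 Recombinant HIV RT at 1 nM was added to start 50 µL reactions. Cy5-dUMP incorporation was followed for 30 min by time-resolved energy transfer (excitation 340 nm, emission 665 nm).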

For assay [5], the system named is MT4. Nature of the assay: Cell culture cytotoxicity against MT-4 cells. The following applies: Homo sapiens. It is filed as functional, cell-based. A digest of the protocol:
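MT4 cells were exposed to compound in parallel with the 5-day HIV-1 strain 3B cytopathic-effect assay. Compound-induced cytotoxicity is reported as the cell culture cytotoxicity IC50 (CCIC50).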

Assay [6] concerns MT4. Briefly: Antiviral activity against HIV-1 infected MT-4 cells at a dose of 5 uM. The assay is classed as functional. The settings on record: Homo sapiens.
Assay [7] concerns HeLa. Nature of the assay: Antiviral activity against wild-type HIV-1 in the HeLa MAGI assay. It is filed as functional, cell-based. The settings on record: Homo sapiens. In short, it runs like this:
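HeLa MAGI cells were infected with isogenic recombinant HIV-1. After 3 days, β-galactosidase was quantified by chemiluminescent substrate activation. IC50 is the concentration inhibiting 50% of the HIV-1-induced β-galactosidase signal relative to untreated controls.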

Assay [8] relates to HeLa. Briefly: Antiviral activity against K103N/P225H mutant virus in the HeLa MAGI assay. The assay is classed as functional, cell-based, Homo sapiens. In short, it runs like this: (§2)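 Isogenic recombinant HIV-1 strains carrying the listed RT mutations were tested against the test compounds in HeLa MAGI indicator cells. Beta-galactosidase was quantified by activation of a chemiluminescent substrate 3 days after infection. IC50 was the concentration inhibiting 50% of the HIV-1-induced beta-galactosidase signal relative to untreated controls. It was determined for each recombinant virus.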

The subject of assay [9] is HeLa. Nature of the assay: Antiviral activity against V106A/Y181C mutant virus in the HeLa MAGI assay. It is filed as functional, cell-based, Homo sapiens. In short, it runs like this: as §2
Assay [10] relates to HeLa. Nature of the assay: Antiviral activity against E138K mutant virus in the HeLa MAGI assay. The assay is classed as functional, cell-based, Homo sapiens. A digest of the protocol: as §2
For assay [11], the system named is HeLa. Briefly: Antiviral activity against V108I/Y181C mutant virus in the HeLa MAGI assay. The assay is classed as functional, cell-based, Homo sapiens. In short, it runs like this: as §2
Assay [12] relates to HeLa. Briefly: Antiviral activity against Y188C mutant virus in the HeLa MAGI assay. It is filed as functional, cell-based, Homo sapiens. In short, it runs like this:
as §2

Assay [13] relates to HeLa. Nature of the assay: Antiviral activity against V108I mutant virus in the HeLa MAGI assay. It is filed as functional, cell-based, Homo sapiens. A digest of the protocol:
as §2

The subject of assay [14] is HeLa. Nature of the assay: Antiviral activity against K103N/L100I mutant virus in the HeLa MAGI assay. The assay is classed as functional, cell-based, Homo sapiens. In short, it runs like this:
as §2

Assay [15] deals with HeLa. Briefly: Antiviral activity against K103N mutant virus in the HeLa MAGI assay. It is filed as functional, cell-based, Homo sapiens. A digest of the protocol:
as §2

Assay [16] relates to HeLa. Briefly: Antiviral activity against P236L mutant virus in the HeLa MAGI assay. It is filed as functional, cell-based, Homo sapiens. A digest of the protocol:
as §2

Assay [17] deals with HeLa. Briefly: Antiviral activity against G190A mutant virus in the HeLa MAGI assay. The assay is classed as functional, cell-based, Homo sapiens. A digest of the protocol:
as §2

Assay [18] has as its system HeLa. Nature of the assay: Antiviral activity against Y181C mutant virus in the HeLa MAGI assay. The assay is classed as functional, cell-based, Homo sapiens. In short, it runs like this:
as §2

Assay [19] relates to HeLa. Nature of the assay: Antiviral activity against K103N/V108I mutant virus in the HeLa MAGI assay. The assay is classed as functional, cell-based, Homo sapiens. In short, it runs like this: as §2
In assay [20] the test system is HeLa. Briefly: Antiviral activity against K103N/Y181C mutant virus in the HeLa MAGI assay. It is filed as functional, cell-based, Homo sapiens. In short, it runs like this:
as §2

Assay [21] deals with HeLa. Briefly: Antiviral activity against V106A mutant virus in the HeLa MAGI assay. The assay is classed as functional, cell-based, Homo sapiens. A digest of the protocol: as §2
Assay [22] concerns MT4. Nature of the assay: Antiviral activity against HIV-1 infected MT-4 cells; No significant activity uM. The assay is classed as functional, cell-based. The settings on record: Homo sapiens. In short, it runs like this:
as §1

For `COc1ccc(Sc2cccc(N)c2C#N)cc1`, the NS entry in the assay with MT4 [1] is “no significant activity”. For the same molecule, the IC50 in [2] was > 17000 nM.

Take `Cc1ccccc1Sc1cccc(N)c1C#N`: the IC50 in assay [3] was 16000 nM; in the assay with MT4 [5] it was > 40000 nM. Further, the NS entry in assay [4] is “no significant activity”.

In turn, `N#Cc1c(N)cccc1Sc1cc(Cl)cc(Cl)c1` showed an inhibition at 5 µM with MT4 [6] of 62%. For the same molecule, the results for the IC50 (in assay [2]; in the assay with MT4 [5]) were 120 nM and 3000 nM, respectively.

Take `Cc1cc(Cl)cc(S(=O)(=O)c2cccc(N)c2C#N)c1`: the half-maximal inhibitory concentration (IC50) in the assay with HeLa [7] was found to be 15 nM; in assay [3], 30 nM; with HeLa [8], 19000 nM; in assay [2], 5 nM; in the assay with HeLa [9], 210 nM; with HeLa [10], 15 nM. Also, the IC50 in the assay on HeLa [11] was 13000 nM; in the assay on HeLa [12] it was 400 nM; in the assay with HeLa [13], 17 nM; in the assay with HeLa [14], 20000 nM; in the assay on HeLa [15] it was 3600 nM; in the assay on HeLa [16], 10 nM. The IC50 in the assay with HeLa [17] was 40 nM; with HeLa [18], 14000 nM; in the assay with HeLa [19], 33000 nM; in the assay with HeLa [20] it was > 50000 nM; in the assay with MT4 [5], > 200000 nM; in the assay on HeLa [21] it was 2.8 nM.

Take `O=[N+]([O-])c1ccccc1[S+]([O-])c1ccccc1[N+](=O)[O-]`: the NS entry with MT4 [22] was “No significant activity”.

A word on the IC50: it is the concentration that inhibits the measured activity by half. High values mean weaker potency, low ones greater potency. Broadly, the inhibition is how much of the control response was suppressed.

The record behind these values is ChEMBL document CHEMBL1134494, “2-Amino-6-arylsulfonylbenzonitriles as non-nucleoside reverse transcriptase inhibitors of HIV-1” (J Med Chem, 2001).
